From PMC12429009 (The FASEB Journal, 2025)
Entries after “also recorded” stand apart in the source; their conditions may differ. Where no end group is shown, it is not given here. The star is where a group is joined. 5FAM = O=C1OC2(c3ccc(O)cc3Oc3cc(O)ccc32)c2ccc(C(=O)*)cc21

Assays:
14‐3‐3ζ Y82A [1] = target: T1, 14‐3‐3ζ Y82A (Homo sapiens, UniProt P63104, Y82A); test: ExoS peptide binding to 14‐3‐3ζ Y82A by microscale thermophoresis, effect of ATP; settings: MST; different concentrations of ATP
T1 sequence (P63104 1-245 Y82A): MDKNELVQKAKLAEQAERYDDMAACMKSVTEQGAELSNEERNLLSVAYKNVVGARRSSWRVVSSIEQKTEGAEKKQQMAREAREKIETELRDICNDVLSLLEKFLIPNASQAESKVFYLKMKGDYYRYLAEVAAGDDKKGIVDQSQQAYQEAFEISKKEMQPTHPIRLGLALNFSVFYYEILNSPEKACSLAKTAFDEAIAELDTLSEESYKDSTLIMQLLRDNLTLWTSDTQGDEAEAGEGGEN
In short: (§1)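 Purified untagged mutant 14‑3‑3ζ, starting at 32 μM, serially diluted 2‑fold in 10 μM FAM‑labeled peptide, in the FP binding buffer (50 mM Na‑HEPES pH 8.0, 150 mM NaCl, 10% glycerol), with ATP at several concentrations. Fluorescent counts and power set beforehand. Samples read in standard glass capillaries on a Monolith NT.115.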

14‐3‐3ζ E180A = type: binding, human; settings: FP; 1 mM ATP; 5FAM‐labeled ExoS peptide 62.5 nM, 25°C, 30 min
In short: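 Recombinant human 14‑3‑3ζ mutant, His‑tagged, expressed in E. coli BL21 DE3, purified by Ni‑NTA and size exclusion, tag removed with TEV, buffer‑exchanged into 50 mM Na‑HEPES pH 8.0, 150 mM NaCl, 10% glycerol. N‑terminal FAM‑peptide held at 62.5 nM, protein titrated 8 to 0.0625 μM, 1 mM ATP in binding buffer. 25°C, dark, 30 min; anisotropy change read; K_D fitted.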

14‐3‐3ζ WT [2] = target: T2, 14‐3‐3ζ WT (Homo sapiens, UniProt P63104); test: LiP‐MS; type: binding; settings: 500 μM ATPγS
T2 sequence (P63104 1-245): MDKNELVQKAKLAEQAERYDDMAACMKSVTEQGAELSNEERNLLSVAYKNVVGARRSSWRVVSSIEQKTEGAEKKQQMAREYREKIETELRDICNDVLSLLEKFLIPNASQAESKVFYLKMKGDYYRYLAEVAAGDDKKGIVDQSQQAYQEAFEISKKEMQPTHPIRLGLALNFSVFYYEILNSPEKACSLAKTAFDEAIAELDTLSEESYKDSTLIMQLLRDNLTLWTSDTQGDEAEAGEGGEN

14‐3‐3ζ R55A [3] = target: T3, 14‐3‐3ζ R55A (Homo sapiens, UniProt P63104, R55A); test: ExoS peptide binding to 14‐3‐3ζ R55A by microscale thermophoresis, effect of ATP; settings: MST; different concentrations of ATP
T3 sequence (P63104 1-245 R55A): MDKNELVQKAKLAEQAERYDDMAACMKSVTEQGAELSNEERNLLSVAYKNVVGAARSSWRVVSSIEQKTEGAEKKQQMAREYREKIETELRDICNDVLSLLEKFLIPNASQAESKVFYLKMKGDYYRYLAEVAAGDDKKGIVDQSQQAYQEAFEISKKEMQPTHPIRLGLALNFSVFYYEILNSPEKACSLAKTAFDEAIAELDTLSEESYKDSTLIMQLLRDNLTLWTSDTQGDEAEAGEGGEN
In short: as §1

14‐3‐3ζ WT [4] = target: T2, 14‐3‐3ζ WT; type: binding; settings: MST
In short: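 Labelled peptide binding by thermophoresis with recombinant, TEV‐cleaved 14‐3‐3ζ WT. Protein from 32 μM serially diluted 2‐fold with 10 μM FAM‐peptide in FP buffer (50 mM Na‐HEPES pH 8.0, 150 mM NaCl, 10% glycerol), at varied ATP concentrations. Fluorescence counts and power set per manufacturer. Standard glass capillaries; fit in instrument software.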

14‐3‐3ζ WT [5] = target: T2, 14‐3‐3ζ WT; type: binding; settings: FP, 25°C, 30 min; for effect on binding of mode 1 or mode 2 peptides to 14‐3‐3ζ: 1 mM ATP or ATPγS, peptide 62.5 nM, protein 8 to 0.0625 μM
In short: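 Untagged recombinant 14‐3‐3ζ WT apoprotein (His‐tagged, expressed in E. coli BL21 DE3, Ni‐NTA then size exclusion, TEV‐cleaved) in 50 mM Na‐HEPES pH 8.0, 150 mM NaCl, 10% glycerol. N‐terminal FAM peptides fixed at 62.5 nM, protein titrated 8 to 0.0625 μM, ±1 mM ATP or ATPγS in binding buffer. 30 min at 25°C in the dark, then anisotropy read; K_D fitted.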

14‐3‐3ζ WT [6] = target: T2, 14‐3‐3ζ WT; test: Peptide binding to 14‐3‐3ζ WT by surface plasmon resonance, effect of ATPγS; settings: SPR, HBS‐P pH 7.4
In short: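 Amine coupling of recombinant 14‐3‐3ζ WT onto a CM5 chip to 4000 RU. Analyte 10 μM peptide with 10 μM to 1 mM ATPγS in HBS‐P (10 mM Na‐HEPES pH 7.4, 150 mM NaCl, 0.005% v/v Tween‐20). RU change during association and dissociation recorded. Sensorgrams fitted to a 1:1 binding model; relative response compared across ATPγS concentrations.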

14‐3‐3ζ R55A [7] = target: T3, 14‐3‐3ζ R55A; test: ExoS peptide binding to R55A by surface plasmon resonance, effect of ATPγS; settings: SPR; 10 μM to 1 mM ATPγS with 10 μM peptide; HBS‐P pH 7.4; qualitative
In short: (§2)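 Mutant 14‑3‑3ζ amine‑coupled to a CM5 chip at 4000 RU. ATPγS from 10 μM to 1 mM, together with 10 μM peptide, injected in HBS‑P (10 mM Na‑HEPES pH 7.4, 150 mM NaCl, 0.005% Tween‑20). RU changes on association and dissociation tracked; sensorgrams fitted to a 1:1 binding model.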

14‐3‐3ζ Y82A [8] = target: T1, 14‐3‐3ζ Y82A; test: ExoS peptide binding to Y82A by surface plasmon resonance, effect of ATPγS; settings: SPR; 10 μM to 1 mM ATPγS with 10 μM peptide; HBS‐P pH 7.4; qualitative
In short: as §2

14-3-3ζ R55A = target: T4, 14-3-3ζ R55A (human, UniProt P63104 1-245, R55A); test: MST
T4 sequence (looked up): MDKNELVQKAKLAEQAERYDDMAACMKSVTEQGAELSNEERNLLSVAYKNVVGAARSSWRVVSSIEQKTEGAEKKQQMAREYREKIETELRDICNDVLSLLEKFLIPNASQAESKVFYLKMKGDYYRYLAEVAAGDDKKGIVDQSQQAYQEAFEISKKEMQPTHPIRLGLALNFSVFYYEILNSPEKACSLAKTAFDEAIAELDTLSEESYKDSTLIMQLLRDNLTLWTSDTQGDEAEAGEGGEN

14-3-3ζ Y82A = target: T5, 14-3-3ζ Y82A (human, UniProt P63104 1-245, Y82A); test: MST
T5 sequence (looked up): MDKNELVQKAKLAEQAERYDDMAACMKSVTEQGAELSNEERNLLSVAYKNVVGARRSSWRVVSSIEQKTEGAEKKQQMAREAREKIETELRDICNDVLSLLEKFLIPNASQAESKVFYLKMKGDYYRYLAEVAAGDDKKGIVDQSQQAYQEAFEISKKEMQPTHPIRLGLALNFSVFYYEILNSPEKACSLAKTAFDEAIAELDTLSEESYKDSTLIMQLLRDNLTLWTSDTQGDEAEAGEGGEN

14-3-3ζ WT = target: T6, 14-3-3ζ WT (human, UniProt P63104 1-245); test: fluorescence polarisation
T6 sequence (looked up): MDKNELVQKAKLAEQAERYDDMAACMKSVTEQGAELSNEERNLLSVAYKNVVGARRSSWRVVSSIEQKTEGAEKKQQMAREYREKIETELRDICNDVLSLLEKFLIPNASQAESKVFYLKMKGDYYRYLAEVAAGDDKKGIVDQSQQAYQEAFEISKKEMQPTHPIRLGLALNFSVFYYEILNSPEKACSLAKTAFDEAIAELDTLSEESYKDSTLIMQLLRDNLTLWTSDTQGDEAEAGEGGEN

14-3-3ζ E180A = target: T7, 14-3-3ζ E180A (human, UniProt P63104 1-245, E180A); test: fluorescence polarisation
T7 sequence (looked up): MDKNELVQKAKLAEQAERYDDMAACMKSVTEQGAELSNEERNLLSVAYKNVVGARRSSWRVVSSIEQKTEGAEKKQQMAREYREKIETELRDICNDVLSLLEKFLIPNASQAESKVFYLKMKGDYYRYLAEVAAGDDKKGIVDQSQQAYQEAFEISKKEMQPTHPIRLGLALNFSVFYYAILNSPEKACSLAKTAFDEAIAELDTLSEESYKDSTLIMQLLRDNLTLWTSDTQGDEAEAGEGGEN

14‐3‐3τ = settings: cited from earlier work

With Nc1ncnc2c1ncn2[C@@H]1O[C@H](COP(=O)(O)OP(=O)(O)OP(=O)(O)O)[C@@H](O)[C@H]1O [ATP] the “effect on binding of ExoS peptide to Y82A” value (14‐3‐3ζ Y82A [1]) was “did not affect the binding”, the “effect on binding of ExoS peptide to E180A mutant” value (14‐3‐3ζ E180A) was “marginally but reproducibly decreased” and the “ATP binding site suggested by LiP‐MS” value (14‐3‐3ζ WT [2]) was “there is a second ATP binding site at the dimer interface”. For the same molecule, the “effect on binding of ExoS peptide to R55A” value (14‐3‐3ζ R55A [3]) was “did not affect the binding”, the “type of inhibition of ExoS peptide binding” value (14‐3‐3ζ WT [4]; 14‐3‐3ζ WT, ATP at the dimer interface) was “as a non‐competitive inhibitor by binding to the dimer interface” and the “effect on binding of phosphopeptide to ζWT” value (14‐3‐3ζ WT [4]; FAM‐labeled peptide) was “did not show any effect”. The “effect on binding of ExoS peptide to ζWT” value (14‐3‐3ζ WT [4]; different concentrations of ATP) was “the binding of nonphosphorylated ExoS peptide decreased in the presence of ATP; also recorded: concentration‐dependent inhibition”, the “effect on binding of mode 1 or mode 2 peptides to 14‐3‐3ζ” value (14‐3‐3ζ WT [5]) was “no effect” and the “effect on binding of ExoS peptide to 14‐3‐3ζ WT” value (14‐3‐3ζ WT [5]; 1 mM ATP, 5FAM‐labeled ExoS peptide 62.5 nM) was “marginally but reproducibly decreased”.

In the case of Nc1ncnc2c1ncn2[C@@H]1O[C@H](CO[P@](=O)(O)O[P@](=O)(O)O[P@@](=O)(O)S)[C@@H](O)[C@H]1O [ATPγS], the “effect on binding of nonphosphopeptide ExoS to ζWT” value (14‐3‐3ζ WT [6]; 10 μM to 1 mM ATPγS with 10 μM peptide, qualitative) is reported as “definitive decrease; also recorded: concentration‐dependent inhibition”, the “effect on binding of mode 2 phosphopeptide to 14‐3‐3ζ WT” value (14‐3‐3ζ WT [6]; 1 mM ATPγS) is reported as “did not show any effect” and the “ATP binding site suggested by LiP‐MS” value (14‐3‐3ζ WT [2]) is reported as 81–91 residues which are part of the dimer interface, were exclusively protected by ATPγS. The “protection against Proteinase K cleavage (SDS PAGE)” value (14‐3‐3ζ WT [2]; 25°C, 30 min, Proteinase K 1:100, 1 min at 25°C) was “protects the protein against proteolytic cleavage”, the “Log2 fold change of conformotypic peptide, ATPγS bound versus unbound” value (14‐3‐3ζ WT [2]; peptide YDDMAAC (19–25), C_SEMI, adjusted p 2.49E‐02) was −1.0 and the “Log2 fold change of conformotypic peptide, ATPγS bound versus unbound” value (14‐3‐3ζ WT [2]; peptide YDDMAACMK (19–27), FULL_TRP, adjusted p 6.47E‐03) was 1.8. The “effect on binding of nonphosphopeptide ExoS to R55A” value (14‐3‐3ζ R55A [7]) was “definitive decrease”, the “effect on binding of mode 1 or mode 2 peptides to 14‐3‐3ζ” value (14‐3‐3ζ WT [5]) was “no effect” and the “effect on binding of nonphosphopeptide ExoS to Y82A” value (14‐3‐3ζ Y82A [8]) was “definitive decrease”.

B1: FAM-labeled nonphosphorylated ExoS peptide (5FAM-QGLLDALDLAS) (peptide)
peptide: 5FAM-QGLLDALDLAS
B1: binds (14-3-3ζ R55A); binds (14-3-3ζ Y82A); binds (14-3-3ζ WT). B1: binds (14-3-3ζ E180A).

B2: 14‐3‐3τ: 14‐3‐3 tau paralog (protein, UniProt P27348 1-245, looked up)
14-3-3 protein theta: MEKTELIQKAKLAEQAERYDDMATCMKAVTEQGAELSNEERNLLSVAYKNVVGGRRSAWRVISSIEQKTDTSDKKLQLIKDYREKVESELRSICTTVLELLDKYLIANATNPESKVFYLKMKGDYFRYLAEVACGDDRKQTIDNSQGAYQEAFDISKKEMQPTHPIRLGLALNFSVFYYEILNNPELACTLAKTAFDEAIAELDTLNEDSYKDSTLIMQLLRDNLTLWTSDSAGEECDAAEGAEN
For B2, the ATP/ADP exchange activity (14‐3‐3τ) is given as “has an ATP/ADP exchange activity”.
